Sampled rows, rich in hits. Any-hit rate of the full collection: about 2.4%.
Tb MetRS inh – T. brucei MetRS inhibitors, primary screen, biochemical, luminescence; methionyl-tRNA synthetase (Trypanosoma brucei brucei); purified T. brucei MetRS, ATP depletion, Kinase-Glo luminescence; inhibition, % at 11.9 µM; 0.4% of 360,000 active; AID 624268, 2012;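 active = inhibition above a per-plate cutoff of the control wells' mean inhibition plus 3 SD, cut at about 5.5% in these data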
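Measured by: Kinase-Glo luciferase luminescence reporting remaining unconsumed ATP. Material: purified T. brucei MetRS enzyme. Doses: 11.9 µM compound single dose, 0.9% DMSO. Medium: HEPES buffer containing pyrophosphatase, BSA, spermine, DTT. Times: 15 min preincubation, 2 h reaction, all 25 °C. Reagent: methionine, ATP and bulk E. coli tRNA.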
Rpn11 block – Rpn11 (PSMD14) deubiquitinase inhibitors, primary screen, biochemical, fluorescence polarization, uHTS | human 26S proteasome, Ub4-pepOG fluorescence polarization; 20S core pre-blocked with epoxomicin | 0.59% of 360,000 active | AID 588493, 2011 | 26S proteasome non-ATPase regulatory subunit 14 (Homo sapiens), O00487 | inhibition, % at 20 µM;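 active = inhibition at 20 µM, scaled to each plate's controls, above about 33%, limit read from the data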
Target sequence (O00487 whole entry, looked up): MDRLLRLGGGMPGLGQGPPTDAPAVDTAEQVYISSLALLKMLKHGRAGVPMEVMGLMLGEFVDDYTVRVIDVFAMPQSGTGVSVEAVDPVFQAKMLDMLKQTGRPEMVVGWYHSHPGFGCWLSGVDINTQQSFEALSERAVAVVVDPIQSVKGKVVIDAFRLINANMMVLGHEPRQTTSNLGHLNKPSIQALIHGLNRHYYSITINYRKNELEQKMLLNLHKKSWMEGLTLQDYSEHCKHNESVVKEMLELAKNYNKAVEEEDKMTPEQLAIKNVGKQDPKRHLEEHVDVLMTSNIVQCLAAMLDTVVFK
CSN deneddyl inh – inhibitors of CSN-mediated cullin deneddylation, primary screen, biochemical, fluorescence polarization, uHTS; COP9 signalosome complex subunit 5 (Homo sapiens), Q92905; Purified CSN, SCF-Nedd8-OG deneddylation; inhibition, % at 12.5 µM; 0.38% of 360,000 active; AID 651999, 2013;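 active = pattern-corrected inhibition above about 35%, with an unprinted fluorescence ratio check between 0.5 and 1.5, limit read from the data, passing the limit was not always enough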
Target sequence (Q92905 whole entry, looked up, one chain of several): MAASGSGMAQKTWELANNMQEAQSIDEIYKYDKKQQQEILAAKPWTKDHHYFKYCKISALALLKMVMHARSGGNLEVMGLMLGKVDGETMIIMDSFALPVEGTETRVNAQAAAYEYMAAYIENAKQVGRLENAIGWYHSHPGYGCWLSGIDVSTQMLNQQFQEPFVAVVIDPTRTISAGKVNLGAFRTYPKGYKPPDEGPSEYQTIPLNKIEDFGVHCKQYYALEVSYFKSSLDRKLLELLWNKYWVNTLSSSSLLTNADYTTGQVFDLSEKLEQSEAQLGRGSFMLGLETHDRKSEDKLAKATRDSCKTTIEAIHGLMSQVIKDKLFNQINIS
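Assay system: Purified human Csn5 enzyme expressed in HEK293T cells | Amount: Enzyme 0.24 nM | Measured by: Fluorescence polarization readout | Medium: Tris/NaCl/DTT buffer, pH 7.5 | Compound dosing: One concentration, 12.5 µM, 0.25% DMSO | Times: 90 min incubation of compound, enzyme and substrate at room temperature | Control set: no-enzyme wells high, enzyme-with-substrate wells low | Read-out: % inhibition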
PREPL inh – PREPL enzyme inhibitors, primary screen, biochemical, fluorescence polarization | Prolyl endopeptidase-like (Homo sapiens), Q4J6C6 | recombinant PREPL, fluorescence polarization activity-based probe | inhibition, % at 5.96 µM | 0.68% of 320,000 active | AID 2751, 2010
HNF4A DNA FP – change in binding of human HNF4A to DNA, primary screen, biochemical, fluorescence polarization, FITC-DNA; 1 h; activity change, % at 10 µM; 0.3% of 360,000 active; AID 1224865, 2016; in the data active = activity change above about 30%, passing the limit was not always enough
Neddylation inh – inhibitors of cullin neddylation, primary screen, biochemical, TR-FRET, uHTS, NAE and Ubc12. 0.58% of 360,000 active. NEDD8-conjugating enzyme Ubc12 (Homo sapiens) + NEDD8-activating enzyme E1 regulatory …. inhibition, % at 25 µM; in the data active = inhibition above about 36%
PREPL inh cf – human PREPL enzyme inhibitors, confirmation, biochemical, fluorescence polarization | shares compounds with PREPL inh | recombinant PREPL, fluorescence polarization activity probe | inhibition, % at 5.96 µM | 67% of 2,000 active | AID 2803, 2010
Each line names hits and unclear results; the compound was inactive in the other large screens (follow-up assays come after a bar, where shown). Cut-off read from the data, not from the text of the source, unless noted: active = inhibition above about 43%; inactive = the rest.

Cc1cc(C)c2c(N)c(-c3nc4ccccc4[nH]3)sc2n1	PREPL inh 78 | PREPL inh cf inactive
CNC(=O)C[C@H]1C(=O)N(C2CCCCC2)C[C@@H]1c1ccc(Br)cc1	none (no result: PREPL inh)
C#CCOCCOCCOCCNc1nc(N2CCN(C(=O)[C@H](CCCCN)n3cc([C@@H](N)CO)nn3)CC2)nc(N2CCN(C(=O)[C@H](Cc3cc4ccccc4[nH]3)n3cc([C@@H](N)Cc4ccc(O)cc4)nn3)CC2)n1	PREPL inh 55.2 (no result: Tb MetRS inh, Rpn11 block, CSN deneddyl inh, HNF4A DNA FP, Neddylation inh) | PREPL inh cf 50.3
O=C(COc1coc(CN2CCc3ccccc32)cc1=O)N1CCCCC1	PREPL inh 44.5 | PREPL inh cf inactive
CC(=O)Nc1ccc2c(O)cc(S(=O)(=O)O)cc2c1	none (no result: PREPL inh)
Cc1cccc(CNC(=O)c2ccc3c(c2)N(C)CCS3)c1	none (not shown: Neddylation inh)
CSCC(=O)N1CCCC(CNC(=O)c2ccc(-c3ccccc3)cc2)C1 (centres undefined)	none
CCCCN1C(=N)N([C@@H](CCC)CN2CCC[C@H]2CN2C(N)=NC[C@@H]2Cc2ccccc2)C[C@H]1Cc1ccccc1	PREPL inh 45 | PREPL inh cf 45
O=C(NC(=S)Nc1ccc(N2CCN(C(=O)c3ccccc3)CC2)cc1)c1cccs1	PREPL inh 51.3 | PREPL inh cf inactive
N#Cc1cc([N+](=O)[O-])ccc1N1CCN(c2ccccc2O)CC1	PREPL inh 53 | PREPL inh cf 48
O=C1N[C@@H](Cc2ccccc2)COC(=O)[C@@H](Cc2ccc(F)cc2)CC/C=C/C[C@@H]1CC(=O)N(CCO)Cc1ccccc1	PREPL inh 44.0 | PREPL inh cf 43.3
Cc1cc(NCc2ccccn2)n2ncc(-c3ccc(Cl)cc3)c2n1	PREPL inh 48.5 (not shown: Neddylation inh) | PREPL inh cf inactive
CCOc1cc(/C=N/NC(=O)c2cc3c(ccc4ccccc43)o2)ccc1O	none (not shown: PREPL inh, Neddylation inh)
Cc1ccc(SCC(=O)Nc2ccc(N3CCOCC3)cc2)cc1C	PREPL inh 44 | PREPL inh cf inactive
CC(C)C[C@@H](CN1CCCC1CN1C(=S)NC[C@@H]1Cc1ccccc1)N1C[C@H](Cc2ccccc2)N(CC2CCCCCC2)C1=S (some centres undefined)	none (no result: Rpn11 block, PREPL inh)
CN(C)C(=O)c1c(NC(=O)c2ccccc2)sc2c1CCC2	none
CN1CCCC1CCNc1ccc2sc3ccccc3c(=O)c2c1 (centres undefined)	PREPL inh 51 | PREPL inh cf 48
O=C1N[C@@H](c2ccccc2)COC(=O)[C@@H](Cc2ccc(F)cc2)C/C=C\C[C@@H]1CC(=O)N(CCO)Cc1ccccc1	PREPL inh 51.6 | PREPL inh cf inactive
C[C@H](CO)N1C[C@H](C)[C@@H](CN(C)C(=O)Nc2ccc(C(F)(F)F)cc2)Oc2ccc(NC(=O)c3ccncc3)cc2C1=O	PREPL inh 51 | PREPL inh cf 46
C[C@H]1CN([C@@H](C)CO)C(=O)c2cccc(NS(=O)(=O)c3ccc(Cl)cc3)c2O[C@@H]1CN(C)CC1CCCCC1	PREPL inh 61 | PREPL inh cf 50
CC(N)c1csc(Nc2cc(Oc3ccccc3)ncn2)n1 (centres undefined)	none (no result: PREPL inh)
CCN(CC)c1ccc(-n2cc3c(=O)n(C)c(=O)n(C)c3c2)cc1	PREPL inh 48.9 (not shown: Neddylation inh) | PREPL inh cf 48.4
CN1Cc2sc(NC(=S)NC(=O)c3ccccc3)c(C#N)c2CC1(C)C	PREPL inh 58 (no result: Tb MetRS inh, Rpn11 block, CSN deneddyl inh, HNF4A DNA FP, Neddylation inh) | PREPL inh cf inactive
C[C@H](CO)N1C[C@H](C)[C@H](CN(C)C(=O)Nc2cccc(C(F)(F)F)c2)OCc2cnnn2CCCC1=O	none (no result: PREPL inh)
C[C@H]1CN([C@@H](C)CO)C(=O)c2cc(NC(=O)Nc3cccc4ccccc34)ccc2O[C@@H]1CN(C)Cc1ccc(-c2ccccc2)cc1	PREPL inh 48 | PREPL inh cf 45
C[C@H](CO)N1C[C@H](C)[C@@H](CN(C)S(=O)(=O)c2ccc(F)cc2)Oc2c(NC(=O)Cc3ccccc3)cccc2C1=O	PREPL inh 44 | PREPL inh cf inactive
Nc1c(N2CCN(c3ccccc3)CC2)c2ccccc2oc1=O	PREPL inh 50.5 | PREPL inh cf inactive
CCN(CC)C(=O)c1cccc(NC(=O)c2cc(C3CC3)nc3c2cnn3C(C)C)c1	none
CCN(CC)CCCC(C)NC(=O)c1c(NC(=O)c2ccccc2)sc2c1CCCC2 (centres undefined)	PREPL inh 46.0 | PREPL inh cf inactive
Cc1ccc2nc(-c3ccccn3)c(NC3CCCC3)n2c1	PREPL inh 64 | PREPL inh cf 70
OC(c1cccc(Cl)c1)c1nc(/C=C/c2ccccc2)cs1 (centres undefined)	none (no result: PREPL inh)
CC(C)c1ccc(NC(=O)c2cc(S(=O)(=O)N3CCCCC3)c[nH]2)cc1	none (not shown: Neddylation inh)
CCOC1=C/C(=C/c2c(N)n3oc(C)cc3nc2=O)C=CC1=O	none (no result: Tb MetRS inh, Rpn11 block, CSN deneddyl inh, HNF4A DNA FP, Neddylation inh)
O=C(Nc1nc2ccccc2s1)c1ccc(Cl)s1	none
CSc1ccc(C2=C/C(=C3/SC(=S)NC3=O)c3ccccc3O2)cc1	none (no result: PREPL inh)
C[C@H](CO)N1C[C@H](C)[C@@H](CN(C)S(=O)(=O)c2cn(C)cn2)OCc2cnnn2CCCC1=O	none (no result: PREPL inh)
COc1ccc(/C=N\NC(=O)c2cc(O)c(O)c(O)c2)cc1CN1CCN(c2ccc(F)cc2)CC1	PREPL inh 54 | PREPL inh cf inactive
CCCCCCCC1c2c(c(C)c(C)oc2=O)Oc2c(C)c(C)oc(=O)c21	none
CCOc1cc(CNc2ccc(O)cc2)ccc1OCc1ccc(Cl)cc1Cl	CSN deneddyl inh 44, PREPL inh 57 | PREPL inh cf 51
COCCNc1nc2cc(-c3cccc(Cl)c3)sc2c(=O)n1C	none (no result: PREPL inh)
C[C@@H]1CN([C@@H](C)CO)C(=O)Cc2cc(NC(=O)Nc3cccc4ccccc34)ccc2O[C@@H]1CN(C)S(C)(=O)=O	PREPL inh 45 | PREPL inh cf inactive
Cc1c(O)ccc(/C(Cc2ccc3ccccc3n2)=N\O)c1O	none
Cc1cccc(OCC(=O)Nc2ccc(N3CCN(C(=O)c4ccccc4)CC3)cc2)c1C	PREPL inh 53.0 | PREPL inh cf 54.4
N#CCC(=O)Nc1ccccc1C(=O)O	none
CCCCn1nnnc1C1(C)CCC(=O)N1Cc1cccc(F)c1 (centres undefined)	none (no result: Rpn11 block, PREPL inh)

High-throughput results (PubChem BioAssay)
